In ChEMBL document CHEMBL1132698, “3-(Piperazinylpropyl)indoles: selective, orally bioavailable h5-HT1D receptor agonists as potential antimigraine agents” (J Med Chem, 1999):

Tests used:
[1] = target: T1, 5-hydroxytryptamine receptor 1D (Homo sapiens, UniProt P28221); assay: Relative efficacy in stimulation of [35S]GTP-gamma-S, binding in CHO cells compared to 5-HT; format: functional, cell-based
[2] = target: 5-hydroxytryptamine receptor 1B (Homo sapiens, UniProt P28222); assay: Displacement of [3H]5-HT binding from cloned human 5-hydroxytryptamine 1B receptor stably expressed in CHO cells.; format: cell-based
Chain of 5-hydroxytryptamine receptor 1B (P28222 whole entry): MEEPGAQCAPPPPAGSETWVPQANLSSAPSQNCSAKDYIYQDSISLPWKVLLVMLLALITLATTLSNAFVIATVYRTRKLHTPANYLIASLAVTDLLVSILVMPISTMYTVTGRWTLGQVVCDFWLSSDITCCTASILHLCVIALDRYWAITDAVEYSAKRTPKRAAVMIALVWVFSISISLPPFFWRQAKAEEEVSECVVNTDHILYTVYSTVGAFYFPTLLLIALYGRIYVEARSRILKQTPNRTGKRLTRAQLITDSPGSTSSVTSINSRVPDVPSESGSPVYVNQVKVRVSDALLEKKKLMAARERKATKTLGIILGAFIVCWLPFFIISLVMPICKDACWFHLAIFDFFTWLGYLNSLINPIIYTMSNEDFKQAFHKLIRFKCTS

[3] = target: T1, 5-hydroxytryptamine receptor 1D; assay: Stimulation of [35S]GTP-gamma-S, binding in CHO cells expressing the human 5-hydroxytryptamine 1D receptor.; format: functional, cell-based
Outline: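 Membranes from CHO cells stably expressing human 5-HT1D were used at 40 μg protein/mL in HEPES 20 mM, NaCl 100 mM, MgCl2 10 mM, pargyline, ascorbate, pH 7.4. They were preincubated with 100 μM GDP plus compound for 20 min at 30 °C, then 15 min on ice. 100 pM [35S]GTPγS was added for 30 min at 30 °C, followed by filtration and counting. EC50 and Emax (relative to 5-HT maximum) came from nonlinear regression.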

[4] = target: T1, 5-hydroxytryptamine receptor 1D; assay: Displacement of [3H]5-HT binding to the cloned human 5-hydroxytryptamine 1D receptor stably expressed in CHO cells; format: cell-based
Outline: (§1)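 Membranes from CHO cells stably expressing human 5-HT1D receptor were washed, pre-incubated 10 min at 37 °C, then assayed at 0.2 mg protein/mL in 50 mM Tris-HCl pH 7.7 with 4 mM CaCl2, 0.01 mM pargyline and 0.1% ascorbate. […] Filtration and counting followed; IC50 came from nonlinear regression; ≥3 experiments, geometric means.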

[5] = target: T1, 5-hydroxytryptamine receptor 1D; assay: Displacement of [3H]5-HT from human 5-hydroxytryptamine 1D receptor expressed in CHO cells; format: cell-based; outline: as §1
[6] = target: T1, 5-hydroxytryptamine receptor 1D; assay: Displacement of [3H]5-HT binding from human 5-hydroxytryptamine 1D receptor expressed in CHO cells; format: cell-based
[7] = target: T1, 5-hydroxytryptamine receptor 1D; assay: Stimulation of [35S]GTP-gamma-S, binding in CHO cells expressing the 5-hydroxytryptamine 1D receptor; format: functional, cell-based

T1 sequence (P28221 whole entry): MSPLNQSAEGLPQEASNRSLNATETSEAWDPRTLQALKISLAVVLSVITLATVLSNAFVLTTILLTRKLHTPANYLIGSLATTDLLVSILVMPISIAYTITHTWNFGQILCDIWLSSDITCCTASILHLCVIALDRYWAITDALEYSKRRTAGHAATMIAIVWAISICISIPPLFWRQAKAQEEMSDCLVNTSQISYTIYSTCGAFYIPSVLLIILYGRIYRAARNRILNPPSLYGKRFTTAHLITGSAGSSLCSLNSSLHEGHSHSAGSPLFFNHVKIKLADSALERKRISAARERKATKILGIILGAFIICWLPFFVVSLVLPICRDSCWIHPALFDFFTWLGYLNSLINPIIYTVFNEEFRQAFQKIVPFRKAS

SMILES | Relative efficacy [1] | IC50 [2] | EC50 [3] | IC50 [4] | IC50 [5] | IC50 [6] | EC50 [7]
c1cc2[nH]cc(CCN3CCCC3)c2cc1-n1cnnc1 | 120% |  |  |  |  |  | 
CC(=O)Nc1ccc(CCN2CCN(CCCc3c[nH]c4ccc(-n5cnnc5)cc34)CC2)cc1 | 85% | 260 nM | 1.8 nM |  |  |  | 
CC(=O)Nc1cccc(CN2CCN(CCCc3c[nH]c4ccc(-n5cnnc5)cc34)CC2)c1 | 70% | 2.4 nM | 0.2 nM | 0.2 nM |  |  | 
Fc1ccccc1CCN1CCN(CCCc2c[nH]c3ccc(-n4cnnc4)cc23)CC1 | 80% | 98 nM | 1.4 nM | 0.5 nM |  |  | 
c1cc2[nH]cc(CCCN3CCOCC3)c2cc1-n1cnnc1 |  | 7.4 nM |  | 8.8 nM |  |  | 
O=C1CN(CCCc2c[nH]c3ccc(-n4cnnc4)cc23)CCN1CCc1ccccc1 |  | 78 nM |  | 5.2 nM |  |  | 
c1cc(CN2CCN(CCCc3c[nH]c4ccc(-n5cnnc5)cc34)CC2)co1 | 70% | 27 nM | 0.3 nM |  | 1.1 nM |  | 
CC(c1ccccc1)N1CCN(CCCc2c[nH]c3ccc(-n4cnnc4)cc23)CC1 (stereo not drawn) |  | 13 nM |  | 1 nM |  |  | 
c1cc(CN2CCN(CCCc3c[nH]c4ccc(-n5cnnc5)cc34)CC2)ccn1 | 66% | 23 nM | 1 nM | 0.6 nM |  |  | 
OCC(c1ccccc1)N1CCN(CCCc2c[nH]c3ccc(-n4cnnc4)cc23)CC1 (stereo not drawn) | 74% | 9.5 nM | 0.3 nM | 0.7 nM |  |  | 
c1cnc(N2CCN(CCCc3c[nH]c4ccc(-n5cnnc5)cc34)CC2)nc1 | 59% | 0.5 nM | 0.6 nM | 0.6 nM |  |  | 
c1c[nH]c(CN2CCN(CCCc3c[nH]c4ccc(-n5cnnc5)cc34)CC2)n1 | 68% | 36 nM | 2 nM | 1.6 nM |  |  | 
O=C1CN(Cc2ccccc2)CCN1CCCc1c[nH]c2ccc(-n3cnnc3)cc12 |  | 3900 nM |  | 173 nM |  |  | 
CN(C)C(=O)C(c1ccccc1)N1CCN(CCCc2c[nH]c3ccc(-n4cnnc4)cc23)CC1 (stereo not drawn) | 68% | 102 nM | 0.8 nM | 1 nM |  |  | 
c1cncc(CCN2CCN(CCCc3c[nH]c4ccc(-n5cnnc5)cc34)CC2)c1 | 69% | 93 nM | 7.8 nM | 4.9 nM |  |  | 
c1cc2[nH]cc(CCCN3CCNCC3)c2cc1-n1cnnc1 |  | 145 nM |  | 31 nM |  |  | 
NC(=O)C(c1ccccc1)N1CCN(CCCc2c[nH]c3ccc(-n4cnnc4)cc23)CC1 (stereo in doubt; 6p) [listing 1 of 2 here] | 77% |  |  |  |  |  | 
CNCC(c1ccccc1)N1CCN(CCCc2c[nH]c3ccc(-n4cnnc4)cc23)CC1 (stereo not drawn) | 103% | 17 nM | 1.7 nM | 0.9 nM |  |  | 
NC(=O)C(c1ccccc1)N1CCN(CCCc2c[nH]c3ccc(-n4cnnc4)cc23)CC1 (stereo in doubt; 6p) [listing 2 of 2 here] |  | 13 nM | 0.2 nM | 0.2 nM |  |  | 
c1ccc(CNC[C@@H]2CCN(CCc3c[nH]c4ccc(-n5cnnc5)cc34)C2)cc1 | 102% | 37 nM |  |  |  | 0.6 nM | 
Cc1noc(-c2ccc(CCN3CCN(CCCc4c[nH]c5ccc(-n6cnnc6)cc45)CC3)cc2)n1 |  | 46 nM |  | 6.9 nM |  |  | 
Fc1cccc(CCN2CCN(CCCc3c[nH]c4ccc(-n5cnnc5)cc34)CC2)c1 | 88% | 72 nM | 1 nM | 0.5 nM |  |  | 
NC(=O)C(c1ccccc1)N1CCN(CCCc2c[nH]c3ccc(-n4cnnc4)cc23)CC1 (stereo in doubt; 6q) [listing 1 of 2 here] | 61% |  |  |  |  |  | 

SMILES | Relative efficacy [1] | IC50 [2] | EC50 [3] | IC50 [4] | IC50 [5] | IC50 [6] | EC50 [7]
S=C1CN(CCCc2c[nH]c3ccc(-n4cnnc4)cc23)CCN1Cc1ccccc1 | 97% | 18 nM | 2.3 nM | 0.8 nM |  |  | 
CN(C)CCc1c[nH]c2ccc(-n3cnnc3)cc12 | 115% |  |  |  |  |  | 
CN1CCN(CCCc2c[nH]c3ccc(-n4cnnc4)cc23)CC1 | 95% | 309 nM |  | 33 nM |  |  | 54 nM
c1ccc(CCCN2CCN(CCCc3c[nH]c4ccc(-n5cnnc5)cc34)CC2)cc1 | 68% | 85 nM | 4 nM | 4.9 nM |  |  | 
NC(=O)C(c1ccccc1)N1CCN(CCCc2c[nH]c3ccc(-n4cnnc4)cc23)CC1 (stereo in doubt; 6q) [listing 2 of 2 here] |  | 55 nM |  |  |  | 2.3 nM | 3.8 nM
c1coc(CN2CCN(CCCc3c[nH]c4ccc(-n5cnnc5)cc34)CC2)c1 | 66% | 18 nM | 0.5 nM | 0.4 nM |  |  | 
Fc1ccc(CCN2CCN(CCCc3c[nH]c4ccc(-n5cnnc5)cc34)CC2)cc1F | 91% | 83 nM | 0.7 nM | 0.9 nM |  |  | 
c1ccc(N2CCN(CCCc3c[nH]c4ccc(-n5cnnc5)cc34)CC2)cc1 |  | 13 nM |  | 1.4 nM |  |  | 
CN1CCN(CCCCc2c[nH]c3ccc(-n4cnnc4)cc23)CC1 |  | 5100 nM |  | 210 nM |  |  | 
Fc1ccc(CN2CCN(CCCc3c[nH]c4ccc(-n5cnnc5)cc34)CC2)cc1 | 77% | 20 nM | 0.3 nM | 0.1 nM |  |  | 
c1ccc(CN2CCN(CCCc3c[nH]c4ccc(-n5cnnc5)cc34)CC2)cc1 | 57% | 11 nM | 0.2 nM | 0.1 nM |  |  | 
CC(CN1CCN(CCCc2c[nH]c3ccc(-n4cnnc4)cc23)CC1)c1ccccc1 (stereo not drawn) | 94% | 45 nM | 0.3 nM | 0.8 nM |  |  | 
c1ccc(CCN2CCN(CCCc3c[nH]c4ccc(-n5cnnc5)cc34)CC2)cc1 | 73% |  | 1.7 nM |  |  |  | 
Fc1ccc(CCN2CCN(CCCc3c[nH]c4ccc(-n5cnnc5)cc34)CC2)cc1 | 81% |  |  |  |  |  | 
CN1CCN(CCc2c[nH]c3ccc(-n4cnnc4)cc23)CC1 | 61% | 304 nM |  | 134 nM |  |  | 105 nM
CC(=O)Nc1ccc(CN2CCN(CCCc3c[nH]c4ccc(-n5cnnc5)cc34)CC2)cc1 | 78% | 56 nM | 6.1 nM | 2.5 nM |  |  | 
O=C1CN(CCCc2c[nH]c3ccc(-n4cnnc4)cc23)CCN1Cc1ccccc1 | 85% | 282 nM | 7.5 nM | 6.6 nM |  |  | 
c1ccc(CN2CCN(CCCc3c[nH]c4ccc(-n5cnnc5)cc34)CC2)nc1 | 67% | 18 nM | 0.3 nM | 0.4 nM |  |  | 
c1cncc(CN2CCN(CCCc3c[nH]c4ccc(-n5cnnc5)cc34)CC2)c1 | 69% | 22 nM | 0.3 nM | 0.3 nM |  |  | 
FC(F)(F)c1ccc(CN2CCN(CCCc3c[nH]c4ccc(-n5cnnc5)cc34)CC2)cc1 | 82% | 282 nM |  |  |  | 5.2 nM | 11 nM
N#Cc1ccc(CN2CCN(CCCc3c[nH]c4ccc(-n5cnnc5)cc34)CC2)cc1 | 71% | 130 nM | 1.1 nM | 0.7 nM |  |  | 
Clc1ccc(CN2CCN(CCCc3c[nH]c4ccc(-n5cnnc5)cc34)CC2)cc1 | 63% | 59 nM | 1.2 nM | 0.5 nM |  |  | 
